Data set [1] has as its system Mus musculus. The data set is described as follows: Acute toxicity in BALB/c mouse assessed as effect on creatinine level at 300 to 500 mg/kg, po administered as single dose measured at day 14. The settings on record: in vivo. The format is organism-based.
Data set [2] has as its system Plasmodium yoelii. The data set is described as follows: Antiplasmodial activity against GFP-harboring Plasmodium yoelii sporozoites infected in human HepG2 cells expressing CD81 assessed as reduction in parasite growth treated every 24 hrs by DAPI staining-based fluorescence microscopic analysis. The data set is classed as functional, organism-based. The note with it: HepG2, 24 h. Put shortly: (§1)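 Collagen-coated wells seeded with HepG2 (P. berghei), HepG2-CD81 (P. yoelii) or primary human hepatocytes (P. falciparum). Sporozoites added: 5×10^3 to 1×10^4 per well to the cell lines, 2.5×10^4 per well to hepatocytes. Compounds given at infection: top 10 µg/mL plus seven serial dilutions, renewed at 3 h and then every 24 h. Cultures grown 40 h (cell lines) or 8 days (hepatocytes) at 37°C. Methanol-fixed, HSP70 immunolabelled, DAPI counterstained. IC50 from logistic regression; triplicate.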

Data set [3] deals with Mus musculus. The data set is described as follows: Acute toxicity in BALB/c mouse assessed as effect on total bilirubin level at 300 to 500 mg/kg, po administered as single dose measured at day 14. The format is organism-based. The note with it: in vivo.
Data set [4] in a line: Cytotoxicity against human HepG2 cells expressing CD81 assessed as reduction in cell viability after 48 hrs by MTT assay. The data set is classed as cell-based. Put shortly:
(§2)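 Cells seeded at 2 × 10^5 per well and allowed 24 h at 37°C, 5% CO2 to form a monolayer. Dilutions added in triplicate and incubated 48 h. MTT (2 mg/mL) then added for 4 h, followed by DMSO for 20 min at room temperature. Absorbance read at 550 nm; DMSO diluent and untreated cells served as negative controls. CC50 derived from the curve.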
(Formazan colour is commonly taken as a measure of viable cells.)

Data set [5] has as its system Plasmodium yoelii. The data set is described as follows: Antiplasmodial activity against Plasmodium yoelii 17XNL sporozoites infected in BALB/c mouse assessed as pre-patent time period of parasitaemia at 100 mg/kg, po measured at day 4 by […]. The format is functional. Put shortly: (§3)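 BALB/c mice (6-8 weeks, 20-23 g), n=4 per hybrid group and n=5 per control. Dosed orally at 100 mg/kg (100 µL) on days -1, 0, +1 and +2. Vehicle was DMSO 100%; primaquine diphosphate given at 30 mg/kg daily. On day 0, 5 x 10^3 cryopreserved P. yoelii 17XNL sporozoites injected i.v. Parasitaemia read by Giemsa smear and SYBR Green flow cytometry. Groups compared by Kruskal-Wallis test.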
On the technique in general: In flow cytometry, cells or beads pass a laser one at a time.

The subject of data set [6] is Mus musculus. The data set is described as follows: Acute toxicity in BALB/c mouse assessed as necrosis of kidney at 500 mg/kg, po administered as single dose measured at day 14 by haematoxylin and eosin staining based microscopic analysis. The format is organism-based. The note with it: in vivo. Put shortly:
(§4)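 Female BALB/c mice, groups of three, single oral dose; vehicle DMSO 100% for controls. Mice euthanised with CO2 on day 14, or earlier if suffering. Gross necropsy performed. Spleen, liver and kidney fixed in formaldehyde 37%, stained with haematoxylin and eosin and examined by light microscopy.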

The test system of data set [7] is Mus musculus. The data set is described as follows: Acute toxicity in BALB/c mouse assessed as mouse survival at 300 mg/kg, po administered as single dose measured every day for 14 days. The format is organism-based. The settings on record: in vivo, 336 h. Put shortly:
(§5)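 Female BALB/c mice, 6-8 weeks old, 20-23 g, in groups of three. Single oral dose of 300 or 500 mg/kg; vehicle DMSO 100% given to controls. Mice watched for signs of toxicity for 4 h after dosing. Physical appearance, injury, pain and illness recorded daily for 14 days. Euthanasia in a CO2 chamber on day 14 or earlier if suffering.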

A short description of data set [8]: Selectivity index, ratio of CC50 for human HepG2 cells to IC50 for GFP-expressing Plasmodium berghei sporozoites. The format is toxicity. The settings on record: read-out: Ratio CC50/IC50. Put shortly: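 Selectivity index = CC50 (matching cell) / IC50 (matching parasite). Cell–parasite pairs: HepG2-CD81 with P. yoelii, HepG2 with P. berghei, human hepatocytes with P. falciparum.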

Data set [9] has as its system Mus musculus. The data set is described as follows: Acute toxicity in BALB/c mouse assessed as effect on body weight at 300 mg/kg, po administered as single dose measured every day for 14 days. The format is organism-based. The note with it: in vivo, 336 h. Put shortly: as §5
In data set [10] the test system is Plasmodium falciparum. Put plainly: Antiplasmodial activity against chloroquine-sensitive Plasmodium falciparum 3D7 infected in human red blood cells assessed as reduction in parasite growth after 48 hrs by Hoechst 33342 staining based flow cytometric analysis. The format is functional, organism-based. The settings on record: 3D7, 48 h. Put shortly:
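Ring-stage cultures (>80% rings) at 1% parasitaemia in A+ human erythrocytes, 2% haematocrit. Medium RPMI 1640 with 10% A+ serum, 37°C, 5% CO2/5% O2. Compounds in DMSO at 1.56–100 µg/mL final, DMSO ≤1%. After 48 h, cells stained with Hoechst 33342 and 1×10^4 counted by flow cytometry. IC50 from logistic dose-response regression; three independent experiments in triplicate.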

The subject of the next data set is Plasmodium berghei. Put plainly: Antiplasmodial activity against GFP-expressing gametocytes of Plasmodium berghei sporozoites in Anopheles stephensi mosquitoes feeded on blood from infected Swiss mouse assessed as reduction in mosquito infection at 100 mg/kg, ip pretreated for 1.5 hrs followed by blood feeding of mosquito and measured at 8 days post mosquitoes infection by fluorescence microscopic method relative to control. The format is functional. Details: scale not given: the % may be the effect or the level left. Put shortly: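 Swiss mice (female, 6 weeks) infected i.p. with PbGFP-infected red cells (200 µL, 3000 parasites/µL). Gametocytes monitored 4 days by Giemsa smear and exflagellation. Hybrid given i.p. at 100 mg/kg in DMSO 1.5 h before A. stephensi fed 1 h on mice with 1% gametocytes. Controls were untreated and DMSO-treated mice. Thirty mosquitoes per group dissected after 8 days. Midgut oocysts counted by fluorescence microscopy against control mosquitoes taken as 100%.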

The nature of data set [11]: Genotoxicity in Salmonella typhimurium TA1535 harboring pSK1002 assessed as umu gene induction at 0.001 to 0.063 mg/ml after 4 hrs in presence of Sprague-Dawley rat liver S9 fraction by beta-galactosidase reporter gene assay relative to control. The format is toxicity, organism-based. The note with it: salmonella enterica subsp. enterica serovar typhimurium; read-out: FC. Put shortly:
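SOS/umu test, 4 h at 37°C, with S9 mix or PBS. Positive controls 4-NQO (2.5 µg/mL final, no S9) and 2-AA (0.0125 mg/mL final, with S9). Aliquots incubated with ONPG 0.9 mg/mL in B-buffer for 30 min at 28°C, then stopped with 1 M Na2CO3. Activity calculated as A420/A600. Induction factor is the ratio to the DMSO control; genotoxic if ≥2 at ≥80% survival.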
Background: A reporter such as luciferase makes a cellular process visible.

Data set [12] has as its system Plasmodium falciparum. Put plainly: Antiplasmodial activity against GFP-harboring Plasmodium falciparum sporozoites infected in human primary hepatocytes assessed as reduction in parasite growth treated every 24 hrs by DAPI staining-based fluorescence microscopic analysis. The data set is classed as functional, organism-based. Put shortly: as §1
Data set [13] relates to Mus musculus. Put plainly: Acute toxicity in BALB/c mouse assessed as necrosis of liver at 500 mg/kg, po administered as single dose measured at day 14 by haematoxylin and eosin staining based microscopic analysis. The format is organism-based. The note with it: in vivo. Put shortly: as §4
Data set [14] relates to Plasmodium yoelii. Put plainly: Antiplasmodial activity against Plasmodium yoelii 17XNL sporozoites infected in BALB/c mouse assessed as decrease in peripheral blood parasite levels at 100 mg/kg, po measured at day 5 by […]. The format is functional, organism-based. Put shortly: as §3
The subject of data set [15] is Mus musculus. The data set is described as follows: Acute toxicity in BALB/c mouse assessed as appearance of bright hair without erection at 300 to 500 mg/kg, po administered as single dose measured every day for 14 days. The data set is classed as organism-based. The note with it: in vivo, 336 h. Put shortly: as §5
Data set [16] can be described thus: Cytotoxicity against human HepG2 cells assessed as reduction in cell viability after 48 hrs by MTT assay. The data set is classed as cell-based. Put shortly:
as §2

The structures appear in SMILES notation. Activity calls are given as the source filed them. No cut-off for these calls is given here.

Here are results for one molecule from ChEMBL document CHEMBL4270646, “Novel antimalarial chloroquine- and primaquine-quinoxaline 1,4-di-N-oxide hybrids: Design, synthesis, Plasmodium life cycle stage profile, and preliminary toxicity studies” (Eur J Med Chem, 2018).

By IC50 is commonly meant the concentration at which inhibition is half-maximal. In general, CC50 refers to the concentration at which the toxic effect on the cells reaches its halfway point.

As for `COc1cc(NC(C)CCCNC(=O)c2c(C)[n+]([O-])c3ccccc3[n+]2[O-])c2ncccc2c1` (configuration not stated), the Activity entry in the data set with Mus musculus [1] was “Non-Toxic”; with Mus musculus [3], “Non-Toxic”; in the data set on Mus musculus [6], “Non-Toxic”; with Mus musculus [7], “Non-Toxic”; in the data set on Mus musculus [9], “Non-Toxic”; in the data set on Plasmodium berghei, 20%. The Activity entry in the data set with Mus musculus [13] and in the data set on Mus musculus [15] was “Non-Toxic” each time. For the same molecule, the IC50 in the data set with Plasmodium yoelii [2] turned out to be 1.39 µM; with Plasmodium falciparum [10], 67.2 µM; with Plasmodium falciparum [12], 5.38 µM. For the same molecule, the CC50 at 48 h in [4] is above 213 µM; in data set [16], 39.5 µM. Further, the Time in the data set on Plasmodium yoelii [5] came to 24 h. In data set [8], the selectivity ratio was found to be 7.59. In addition, the fold induction at 4 h in data set [11] is below 2. For the same molecule, in the data set on Plasmodium yoelii [14], the result was Active.
